Source: ChEMBL document CHEMBL1124046, “2-Methyl-1,3-dioxaazaspiro[4.5]decanes as novel muscarinic cholinergic agonists” (J Med Chem, 1988)

What was measured:
[1] = biological target: T1, Muscarinic acetylcholine receptor (Rattus norvegicus) (UniProt P08482+P08483+P08485+P08911+P10980); experiment: Apparent binding affinity at Muscarinic acetylcholine receptor by displacing [3H]oxotremorine-M in rat cortex; format: tissue-based
Outline: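 Membranes from male Sprague-Dawley rat (250-300 g) cortex in 20 mM HEPES buffer pH 7.4; displacement of 3.0 nM [3H]oxotremorine-M, 40 min at 30 °C, ended by filtration onto polyethylenimine-presoaked GF/C filters. Triplicates, at least four concentrations per curve; apparent affinity constant corrected for radioligand occupancy, in µM, geometric mean of n experiments.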

[2] = biological target: T1, Muscarinic acetylcholine receptor (Rattus norvegicus); conditions: Cortex
[3] = Ratio of NMS/oxo-M apparent binding affinities (Kapp)
Outline: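 Two rat cortical membrane binding assays, each in triplicate with at least four concentrations, Kapp corrected for radioligand occupancy. [3H]N-methylscopolamine (0.1 nM) run in 20 mM HEPES Krebs' buffer pH 7.4, 60 min at 30 °C. [3H]oxotremorine-M (3.0 nM) run in 20 mM HEPES pH 7.4, 40 min at 30 °C. Ratio taken as NMS Kapp over oxo-M Kapp.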

[4] = biological target: T1, Muscarinic acetylcholine receptor (Rattus norvegicus); conditions: Cortex; remark: listed apart in the source
[5] = biological target: T1, Muscarinic acetylcholine receptor (Rattus norvegicus); experiment: Percent inhibition of [3H]oxotremorine-M binding to Muscarinic acetylcholine receptor in rat cortex at a concentration of >10 uM
Outline: (§1)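 Rat cortical membranes (male Sprague-Dawley, 250-300 g). Test compound at a single stated concentration; percent inhibition of specific binding is reported. [3H]-N-methylscopolamine (0.1 nM) in 20 mM HEPES Krebs' buffer pH 7.4, 60 min at 30 °C; [3H]oxotremorine-M (3.0 nM) in 20 mM HEPES buffer pH 7.4, 40 min at 30 °C. Ended by filtration.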

[6] = biological target: T1, Muscarinic acetylcholine receptor (Rattus norvegicus); experiment: Percent inhibition of [3H]N-methylscopolamine (NMS) binding to Muscarinic acetylcholine receptor in rat cortex at a concentration of >100 uM; outline: as §1
[7] = biological target: T1, Muscarinic acetylcholine receptor (Rattus norvegicus); experiment: Apparent binding affinity at Muscarinic acetylcholine receptor, by displacing [3H]N-methylscopolamine (NMS) in rat cortex at a concentration of >100 uM; format: tissue-based
Outline: (§2)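 Membranes from cortex of male Sprague-Dawley rats (250-300 g). Displacement curves with 0.1 nM [3H]-N-methylscopolamine in 20 mM HEPES Krebs' buffer pH 7.4, 60 min at 30 °C; or with 3.0 nM [3H]oxotremorine-M in 20 mM HEPES buffer pH 7.4, 40 min at 30 °C. Filtration read-out. Triplicates, at least four concentrations. Kapp corrected for radioligand occupancy; geometric mean of n experiments.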

[8] = biological target: T1, Muscarinic acetylcholine receptor (Rattus norvegicus); experiment: Apparent binding affinity at Muscarinic acetylcholine receptor by displacing [3H]oxotremorine-M in rat cortex at a concentration of >10 uM; format: tissue-based; outline: as §2
[9] = biological target: T1, Muscarinic acetylcholine receptor (Rattus norvegicus); conditions: Cortex; remark: listed apart in the source
[10] = biological target: T1, Muscarinic acetylcholine receptor (Rattus norvegicus); conditions: Cortex; remark: listed apart in the source
[11] = biological target: T1, Muscarinic acetylcholine receptor (Rattus norvegicus); conditions: Cortex; remark: listed apart in the source

| Compound | K app [1] | K app [2] | Ratio [3] | inhibition [5] | inhibition [6] | further results |
| --- | --- | --- | --- | --- | --- | --- |
| C[C@H]1OCC2(CN3CCC2CC3)O1 (stereo partly drawn) | 0.035 µM | 4.9 µM | 140 |  |  |  |
| CC1OCC2(CCCN(C)C2)O1 (stereo in doubt; 4b) |  |  |  | 10% | 19% |  |
| CC1OCC2(CCCNC2)O1 (stereo not drawn) |  |  |  | 25% | 29% | inhibition [7]: 20%; inhibition [8]: 13% |
| CC1OCC2(CCCN(C)C2)O1 (stereo in doubt; 4a) |  |  |  | 4% | 24% |  |

Second part, led by results:

| K app [1] | K app [2] | Ratio [3] | Compound | inhibition [5] | inhibition [6] | further results |
| --- | --- | --- | --- | --- | --- | --- |
| 0.04 µM |  | 130 | CCN1C(=O)CC2(CCN(C)CC2)C1=O |  |  | K app [4]: 5 µM |
|  | 24 µM | 4100 | C[N+](C)(C)CCOC(N)=O |  |  | K app [9]: 0.0058 µM |
|  |  | 470 | CC1OCC2(CCNCC2)O1 (stereo not drawn) |  |  | K app [10]: 43 µM; K app [11]: 0.092 µM |
| 0.22 µM | 5.3 µM | 24 | CCC1OCC2(CCN(C)CC2)O1 (stereo not drawn) |  |  |  |
